Results: ChEMBL document CHEMBL1821616, “New insights into the structural requirements for pro-apoptotic agents based on 2,4-diaminoquinazoline, 2,4-diaminopyrido[2,3-d]pyrimidine and 2,4-diaminopyrimidine derivatives” (Eur J Med Chem, 2011)
Active and inactive are the calls of the source. The rule behind the calls is not given here.

Key:
MDA-MB-231 [1] = experiment: Cytotoxicity against human MDA-MB-231 cells after 72 hrs by neutral red dye assay; assay type: functional, cell-based; settings: MDA-MB-231, 72 h
Method in brief: (§1)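 Human tumour cells were grown as monolayers with 10% FBS and penicillin/streptomycin at 37 °C in 5% CO2 (HT-29 and T-24 in McCoy's, MDA-MB-231 in Leibovitz). They were exposed to compound in DMSO (≤0.5% v/v final) at screening concentrations of 20 and 100 μM for 72 h and read by neutral red uptake. Survival is relative to cells given DMSO only, in triplicate.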

HT-29 [2] = experiment: Cytotoxicity against human HT-29 cells assessed as cell survival at 100 uM after 72 hrs by neutral red dye assay; assay type: functional; settings: HT-29, 72 h, read-out: Survival
Method in brief: (§2)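 HT-29 and T-24 cells were grown in McCoy's medium and MDA-MB-231 in Leibovitz, each with 10% FBS plus penicillin/streptomycin, as monolayers at 37 °C in 5% CO2. Compounds in DMSO (≤0.5% v/v final) were applied for 72 h. Survival was read by neutral red uptake against 0.5% DMSO-treated cells, as the mean of triplicates.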

T-24 [3] = experiment: Cytotoxicity against human T24 cells after 72 hrs by neutral red dye assay; assay type: functional, cell-based; settings: T-24, 72 h; method in brief: as §1
MDA-MB-231 [4] = experiment: Cytotoxicity against human MDA-MB-231 cells assessed as cell survival at 100 uM after 72 hrs by neutral red dye assay; assay type: functional; settings: MDA-MB-231, 72 h, read-out: Survival; method in brief: as §2
MDA-MB-231 [5] = experiment: Induction of apoptosis in human MDA-MB-231 cells assessed as DNA fragmentation after 24 hrs by ELISA relative to control; assay type: functional
Method in brief: (§3)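 DNA fragmentation was measured with the Cell Death Detection ELISA Plus kit after treatment of cultured tumour cells. The signal is expressed relative to untreated control cultures, which are set to 1.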

HT-29 [6] = experiment: Induction of apoptosis in human HT-29 cells assessed as DNA fragmentation after 48 hrs by ELISA relative to control; assay type: functional; method in brief: as §3
HT-29 [7] = experiment: Cytotoxicity against human HT-29 cells after 72 hrs by neutral red dye assay; assay type: functional, cell-based; settings: HT-29, 72 h; method in brief: as §1
HT-29 [8] = experiment: Induction of apoptosis in human HT-29 cells assessed as caspase3 activation at IC50 after 48 hrs by FACS analysis relative to control; assay type: functional
Method in brief: (§4)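 Active caspase-3 was detected by flow cytometry with a FITC anti-active-caspase-3 antibody kit, with readings at 14, 24 and 48 h. Treated cells were compared with untreated control cells. Results are scored as (+) for an increase of about 50% and (++) for a larger rise.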

T-24 [9] = experiment: Cytotoxicity against human T24 cells assessed as cell survival at 100 uM after 72 hrs by neutral red dye assay; assay type: functional; settings: T-24, 72 h, read-out: Survival; method in brief: as §2
[10] = Cytotoxicity against human CRL8799 cells assessed as cell survival at 20 to 100 uM after 72 hrs by neutral red dye assay; assay type: cell-based; settings: read-out: Survival
Method in brief: (§5)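 The non-tumoral lines were grown with 10% FBS plus penicillin/streptomycin, as monolayers at 37 °C in 5% CO2: CRL-8799 in MEG medium and CRL-11233 in BEGM. Compounds in DMSO (≤0.5% v/v final) were applied for 72 h. Survival was read by neutral red uptake against 0.5% DMSO solvent-treated controls, as the mean of triplicates.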

T-24 [11] = experiment: Induction of apoptosis in human T24 cells assessed as DNA fragmentation after 48 hrs by ELISA relative to control; assay type: functional; method in brief: as §3
[12] = Cytotoxicity against human CRL11233 cells assessed as cell survival at 20 to 100 uM after 72 hrs by neutral red dye assay; assay type: cell-based; settings: read-out: Survival; method in brief: as §5
T-24 [13] = experiment: Induction of apoptosis in human T24 cells assessed as caspase3 activation at IC50 after 48 hrs by FACS analysis relative to control; assay type: functional; method in brief: as §4

Row | Compound | IC50 (MDA-MB-231 [1]) [µM] | viability at 100 µM (HT-29 [2]) [%] | IC50 (T-24 [3]) [µM] | viability at 100 µM (MDA-MB-231 [4]) [%] | Activity (MDA-MB-231 [5]) | fold change (FC) (HT-29 [6]) | IC50 (HT-29 [7]) [µM] | Activity (HT-29 [8]) [%] | viability at 100 µM (T-24 [9]) [%] | viability at 72 h, up to 100 µM [10] [%] | fold change (FC) (T-24 [11]) | viability at 72 h, up to 100 µM [12] [%] | fold change (FC) (MDA-MB-231 [5]) | Activity (HT-29 [6]) | Activity (T-24 [13]) [%] | Activity (T-24 [11])
1 | COc1ccc(CNc2nc(NCc3ccc(OC)cc3)c3ccccc3n2)cc1 | 3.87 | < 45 | 3.87 | < 45 | inactive | 8.5 | 2.88 | 50 | < 45 | 0 | 5 | 100 | – | – | – | –
2 | c1ccc(CCCNc2ccnc(NCCCc3ccccc3)n2)cc1 | 0.36 | < 45 | 8.67 | < 45 | – | – | 12.4 | 50 | < 45 | 10 | 1.7 | 1 | 3.2 | inactive | – | –
3 | CCCCCCCNc1nc(SCC)nc2ncccc12 | 2.6 | < 45 | 5.3 | < 45 | – | 2.4 | 19.9 | – | < 45 | 93 | – | 100 | 2.7 | – | 75 | inactive
4 | Brc1ccc(CCNc2nc(NCCc3ccc(Br)cc3)c3ccccc3n2)cc1 | 10.4 | < 45 | 3.32 | < 45 | inactive | – | 3.47 | 50 | < 45 | 11 | – | 1 | – | inactive | 50 | inactive
5 | CCCCCCNc1nc(SCCCC)nc2ncccc12 | 1.2 | < 45 | 4.5 | < 45 | – | 6.4 | 2.8 | 75 | < 45 | 95 | 4.3 | 99 | 9.3 | – | 75 | –
6 | CCCCCNc1nc(NCCCCC)c2ccccc2n1 | 3.13 | < 45 | 5.25 | < 45 | – | 1.7 | 3.57 | – | < 45 | 4 | 1.8 | 5 | 2.5 | – | 50 | –
7 | c1ccc(CCNc2nc(NCCc3ccccc3)c3ccccc3n2)cc1 | 2.18 | < 45 | 2.86 | < 45 | inactive | – | 2.3 | – | < 45 | 92 | – | 100 | – | inactive | 50 | inactive
8 | c1ccc(CCCNc2nc(NCCCc3ccccc3)c3ccccc3n2)cc1 | 4.18 | < 45 | 3.45 | < 45 | inactive | – | 2.2 | 75 | < 45 | 87 | – | 2 | – | inactive | 75 | inactive
9 | CCCCCNc1nc(SCCCC)nc2ncccc12 | 6.3 | < 45 | 8.9 | < 45 | – | 1.9 | 12.6 | – | < 45 | 84 | – | 76 | 1.7 | – | 50 | inactive
